Key:
[1] = Oral bioavailability in C57B6 mouse at 10 mg/kg; type: ADME, organism-based; conditions: in vivo
How it was run: (§1)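 Male C57B6 mice. IV dose of 2 mg/kg in 50% DMSO/50% PEG200. Oral dose of 10 mg/kg in 2% Tween/0.5% methyl cellulose in water. Values are PK parameters from the iv and po arms.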

[2] = AUC in C57B6 mouse at 10 mg/kg, po; type: ADME, organism-based; set-up: dose 10 mg/kg, route oral; conditions: plasma; how it was run: as §1
[3] = Tmax in C57B6 mouse at 10 mg/kg, po; type: ADME, organism-based; set-up: dose 10 mg/kg, route oral; conditions: in vivo; how it was run: as §1
[4] = Cmax in C57B6 mouse at 10 mg/kg, po; type: ADME, organism-based; set-up: dose 10 mg/kg, route oral; conditions: in vivo; how it was run: as §1
[5] = Half life in C57B6 mouse at 2 mg/kg, iv; type: ADME, organism-based; set-up: dose 2 mg/kg, route intravenous; conditions: in vivo; how it was run: as §1
[6] = AUC in C57B6 mouse at 2 mg/kg, iv; type: ADME, organism-based; set-up: dose 2 mg/kg, route intravenous; conditions: plasma; how it was run: as §1
[7] = Volume of distribution at steady state in C57B6 mouse at 2 mg/kg, iv; type: ADME, organism-based; set-up: dose 2 mg/kg, route intravenous; conditions: in vivo, read-out: Vdss; how it was run: as §1
[8] = Clearance in C57B6 mouse at 2 mg/kg, iv; type: ADME, organism-based; set-up: dose 2 mg/kg, route intravenous; conditions: in vivo; how it was run: as §1
[9] = biological target: T1, 11-beta-hydroxysteroid dehydrogenase type 2 (Homo sapiens, UniProt P80365); experiment: Inhibition of human 11beta-HSD2 expressed in CHO cells using […] as substrate incubated for 30 mins prior to substrate addition measured after 120 mins by scintillation counting analysis; type: cell-based
T1 sequence (P80365 whole entry): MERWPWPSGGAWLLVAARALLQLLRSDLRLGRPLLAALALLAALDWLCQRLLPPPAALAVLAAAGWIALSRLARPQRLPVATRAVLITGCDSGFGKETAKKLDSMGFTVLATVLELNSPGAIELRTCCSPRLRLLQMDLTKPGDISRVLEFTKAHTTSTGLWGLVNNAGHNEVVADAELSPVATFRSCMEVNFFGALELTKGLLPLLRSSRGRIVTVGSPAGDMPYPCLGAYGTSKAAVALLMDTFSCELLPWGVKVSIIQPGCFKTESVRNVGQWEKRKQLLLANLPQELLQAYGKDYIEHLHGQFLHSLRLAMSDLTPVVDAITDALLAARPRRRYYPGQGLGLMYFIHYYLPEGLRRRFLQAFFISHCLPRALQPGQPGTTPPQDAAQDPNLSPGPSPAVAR

Mus musculus [10] = experiment: Ex vivo inhibition of 11beta-HSD1 in C57B16 mouse epididymal fat assessed as conversion of [3H]-cortisone to [3H]-cortisol at 10 mg/kg, po after 5 hrs by HPLC analysis relative to vehicle-treated control; type: functional
How it was run: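 Mice were dosed orally at 10 mg/kg. Epididymal fat was collected 5 h after dosing for the ex vivo readout.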

[11] = Half life in mouse liver microsomes; type: ADME, Microsome
[12] = biological target: T2, 11-beta-hydroxysteroid dehydrogenase 1 (Mus musculus, UniProt P50172); experiment: Inhibition of mouse 11beta-HSD1 expressed in CHO cells […] incubated for 30 mins prior to substrate addition measured after 120 mins by chemiluminescence assay in presence of 10% human serum; type: cell-based
How it was run: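 Cell-based assay with 10% (v/v) human serum in the culture medium. Run in duplicate, with 11-point 2-fold dilutions giving the IC50. Lower threshold was 10 nM.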

[13] = biological target: T2, 11-beta-hydroxysteroid dehydrogenase 1; experiment: Inhibition of mouse 11beta-HSD1 expressed in CHO cells […] incubated for 30 mins prior to substrate addition measured after 120 mins by chemiluminescence assay; type: cell-based
How it was run: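 Cell-based assay run in duplicate. Compounds were tested as 11-point 2-fold dilutions, and IC50 was derived. Lower assay threshold was 10 nM.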

[14] = Half life in human liver microsomes; type: ADME, Microsome
[15] = biological target: 11-beta-hydroxysteroid dehydrogenase 1 (Homo sapiens, UniProt P28845); experiment: Inhibition of human 11beta-HSD1 expressed in CHO cells using cortisone as substrate incubated for 30 mins prior to substrate addition measured after 120 mins by chemiluminescence assay
Mus musculus [16] = organism: Mus musculus; experiment: Toxicity in C57B6 DIO mouse assessed as body weight gain at after 31 days; conditions: in vivo, po, 744 h
Cytochrome P450 2C9 = Cytochrome P450 2C9 (Homo sapiens, UniProt P11712); experiment: Inhibition of CYP2C9 (unknown origin); type: ADME
[17] = Half life in C57B6 mouse at 10 mg/kg, po; type: ADME, organism-based; set-up: dose 10 mg/kg, route oral; conditions: in vivo; how it was run: as §1

T2 sequence (P50172 whole entry): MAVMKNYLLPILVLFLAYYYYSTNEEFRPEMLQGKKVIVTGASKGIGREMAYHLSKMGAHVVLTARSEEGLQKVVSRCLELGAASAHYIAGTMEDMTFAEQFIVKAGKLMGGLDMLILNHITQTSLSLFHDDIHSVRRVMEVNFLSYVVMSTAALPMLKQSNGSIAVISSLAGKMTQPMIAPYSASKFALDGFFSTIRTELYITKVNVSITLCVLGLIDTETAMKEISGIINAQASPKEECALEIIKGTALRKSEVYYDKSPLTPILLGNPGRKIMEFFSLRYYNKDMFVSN
Chain of 11-beta-hydroxysteroid dehydrogenase 1 (Homo sapiens, UniProt P28845) (P28845 whole entry): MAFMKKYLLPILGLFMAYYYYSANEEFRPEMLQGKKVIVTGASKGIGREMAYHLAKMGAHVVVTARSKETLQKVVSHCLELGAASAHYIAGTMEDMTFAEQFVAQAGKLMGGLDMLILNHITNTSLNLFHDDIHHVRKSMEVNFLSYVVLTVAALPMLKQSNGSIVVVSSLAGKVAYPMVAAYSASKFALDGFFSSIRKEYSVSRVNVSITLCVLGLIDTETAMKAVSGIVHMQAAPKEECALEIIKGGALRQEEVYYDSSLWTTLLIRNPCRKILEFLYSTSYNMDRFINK
Chain of Cytochrome P450 2C9 (P11712 whole entry): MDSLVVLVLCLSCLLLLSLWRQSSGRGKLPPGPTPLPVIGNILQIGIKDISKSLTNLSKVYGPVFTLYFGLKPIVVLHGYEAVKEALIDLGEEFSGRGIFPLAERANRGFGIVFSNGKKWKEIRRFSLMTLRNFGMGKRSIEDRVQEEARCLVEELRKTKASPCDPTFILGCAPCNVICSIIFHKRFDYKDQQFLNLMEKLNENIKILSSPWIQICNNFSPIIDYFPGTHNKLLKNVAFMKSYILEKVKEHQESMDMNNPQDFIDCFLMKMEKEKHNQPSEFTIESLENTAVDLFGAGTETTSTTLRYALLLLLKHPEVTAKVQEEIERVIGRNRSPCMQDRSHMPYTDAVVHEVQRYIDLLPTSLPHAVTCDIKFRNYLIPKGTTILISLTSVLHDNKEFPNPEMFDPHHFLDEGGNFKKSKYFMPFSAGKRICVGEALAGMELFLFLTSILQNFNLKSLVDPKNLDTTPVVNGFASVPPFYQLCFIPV

Row | Compound | inhibition in vivo at 10 mg/kg (Mus musculus [10]) | half-life [11] | IC50 [12] | IC50 [13] | half-life [14] | IC50 [15] | further results
1 | C[C@@H]1CN(c2ccc(F)cc2C(F)(F)F)CCN1S(=O)(=O)c1ccc([C@@](C)(O)C(F)(F)F)s1 | 80% | 17 min | 10 nM | 10 nM | > 30 min | 17 nM | bioavailability [1]: 19%; AUC [2]: 3400 ng·h/mL; Tmax [3]: 30 min; Cmax [4]: 449 ng/mL; half-life [5]: 570 min; AUC [6]: 3590 ng·h/mL; Vd [7]: 5.8 L/kg; clearance [8]: 9 mL/min/kg; IC50 [9]: > 100000 nM
2 | C[C@@H]1CN(c2ccc(F)cc2C(F)(F)F)CCN1S(=O)(=O)c1ccc([C@@](O)(C(N)=O)C(F)(F)F)cc1 | < 10% | 30 min | 48 nM | 40 nM | 10 min | – | –
3 | CN(CCOc1ccc(CC2SC(=O)NC2=O)cc1)c1ccccn1 (configuration not stated) [ROSIGLITAZONE] | – | – | – | – | – | – | Activity (Mus musculus [16]): Non-toxic
4 | C[C@@H]1CN(c2ccc(C(N)=O)cc2C(F)(F)F)CCN1S(=O)(=O)c1ccc([C@@](C)(O)C(F)(F)F)s1 | 87% | 17 min | – | – | 17 min | – | inhibition (INH) (Cytochrome P450 2C9): Active
5 | C[C@@H]1CN(c2ccc(F)cc2C(F)(F)F)CCN1S(=O)(=O)c1ccc([C@](C)(O)C(F)(F)F)s1 | 5% | > 30 min | 10 nM | 10 nM | > 30 min | 10 nM | –
6 | C[C@@H]1CN(c2ccc(F)cc2C(F)(F)F)CCN1S(=O)(=O)c1ncc([C@](O)(C(N)=O)C(F)(F)F)s1 | 17% | > 30 min | – | – | 19 min | – | –
7 | C[C@@H]1CN(c2ccc(F)cc2C(F)(F)F)CCN1S(=O)(=O)c1nc(C(C)(O)C(F)(F)F)n(C)n1 (some centres not stated) | 38% | 23 min | 1390 nM | 165 nM | 10 min | – | –
8 | C[C@@H]1CN(c2ccc(F)cc2C(F)(F)F)CCN1S(=O)(=O)c1cccc([C@](O)(C(N)=O)C(F)(F)F)c1 | 38% | < 2 min | 10 nM | 10 nM | < 2 min | 51 nM | –
9 | C[C@@H]1CN(c2ccc(F)cc2C(F)(F)F)CCN1S(=O)(=O)c1ncc([C@@](O)(C(N)=O)C(F)(F)F)s1 | 83% | 18 min | – | – | 21 min | – | –
10 | C[C@@H]1CN(c2ccc(F)cc2C(F)(F)F)CCN1S(=O)(=O)c1ccc([C@](O)(C(N)=O)C(F)(F)F)s1 | 50% | 18 min | 10 nM | 10 nM | 18 min | 145 nM | –
11 | C[C@@H]1CN(c2ccc(C(N)=O)cc2C(F)(F)F)CCN1S(=O)(=O)c1ccc([C@](C)(O)C(F)(F)F)s1 | 86% | 17 min | – | – | 10 min | – | inhibition (INH) (Cytochrome P450 2C9): Active
12 | C[C@@H]1CN(c2ccc(F)cc2C(F)(F)F)CCN1S(=O)(=O)c1ccc(C(C)(O)C(F)(F)F)s1 (some centres not stated) | 44% | 17 min | 10 nM | 10 nM | > 30 min | 15 nM | –
13 | C[C@@H]1CN(c2ccc(F)cc2C(F)(F)F)CCN1S(=O)(=O)c1ccc([C@](O)(C(N)=O)C(F)(F)F)cc1 | < 10% | 30 min | 41 nM | 20 nM | 27 min | – | –
14 | C[C@@H]1CN(c2ccc(F)cc2C(F)(F)F)CCN1S(=O)(=O)c1cn(C)c(C(C)(O)C(F)(F)F)n1 (some centres not stated) | 33% | 30 min | 18 nM | 77 nM | 10 min | – | –
15 | C[C@@H]1CN(c2ccc(F)cc2C(F)(F)F)CCN1S(=O)(=O)c1cccc([C@@](O)(C(N)=O)C(F)(F)F)c1 | 82% | 30 min | 10 nM | 10 nM | 18 min | 23 nM | bioavailability [1]: 46%; half-life [17]: 168 min; AUC [2]: 14000 ng·h/mL; Tmax [3]: 120 min; Cmax [4]: 1550 ng/mL; half-life [5]: 252 min; AUC [6]: 6130 ng·h/mL; Vd [7]: 1.8 L/kg; clearance [8]: 5.4 mL/min/kg; IC50 [9]: > 100000 nM
16 | C[C@@H]1CN(c2ccc(F)cc2C(F)(F)F)CCN1S(=O)(=O)c1ccc(C(O)(c2nnc[nH]2)C(F)(F)F)s1 (some centres not stated) | 57% | 26 min | – | – | – | – | –

— ChEMBL document CHEMBL2321820, “Discovery of HSD-621 as a Potential Agent for the Treatment of Type 2 Diabetes” (ACS Med Chem Lett, 2013)
